Laboratory results: ChEMBL document CHEMBL2417413, “Synthesis and biological evaluation of 1,7,8,8a-tetrahydro-3H-oxazolo[3,4-a]pyrazin-6(5H)-ones as antitumoral agents” (Bioorg Med Chem, 2013)
Activity calls are given as the source filed them. The calls are words filed in the database; no cut-off is given here.

What was measured:
8305C [1] = assay: Induction of apoptosis in human 8305C cells assessed as DNA fragmentation at 50 uM after 24 hrs by SYBR green-1 staining-based electrophoretic analysis; assay type: functional, cell-based
Procedure, shortened: (§1)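 After 24 h of treatment, DNA was extracted from untreated and treated cells. Fragments were separated on a 2% agarose gel with SYBR Green I staining, and GAPDH-1 served as the reference gene.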

FTC-133 [2] = assay: Induction of apoptosis in human FTC-133 cells assessed as DNA fragmentation at 50 uM after 24 hrs by SYBR green-1 staining-based electrophoretic analysis; assay type: functional, cell-based; procedure, shortened: as §1
8305C [3] = assay: Induction of apoptosis in human 8305C cells assessed as caspase-3 activation at 50 uM after 24 hrs by fluorescence microscopic analysis (reference value: 3.22 +/- 1%); assay type: functional
FTC-133 [4] = assay: Induction of apoptosis in human FTC-133 cells assessed as caspase-3 activation at 50 uM after 24 hrs by fluorescence microscopic analysis (reference value: 2.51 +/- 1%); assay type: functional
8305C [5] = assay: Cytotoxicity against human 8305C cells assessed as reduction in cell viability after 24 hrs by MTT assay; assay type: functional, cell-based
Procedure, shortened: (§2)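 Cells seeded at 6 × 10^5 per well and exposed to 5–100 µM for 24 h at 37 °C in 5% CO2. Then 0.5% MTT in PBS (pH 7.4) was added for 1 h, supernatant replaced with DMSO, and OD read at 570 nm. IC50 was read graphically from dose-effect curves. Values are mean ± SD of four independent experiments, each run in triplicate.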

FTC-133 [6] = assay: Cytotoxicity against human FTC-133 cells assessed as reduction in cell viability after 24 hrs by MTT assay; assay type: functional, cell-based; conditions: FTC-133, 24 h; procedure, shortened: as §2
8305C [7] = assay: Cytotoxicity against human 8305C cells assessed as reduction in cell viability at 50 uM after 24 hrs by MTT assay; assay type: functional, cell-based
Procedure, shortened: (§3)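 Cultures were treated at 50 µM for 24 h at 37 °C in 5% CO2 alongside untreated controls. Viability was read by MTT reduction (0.5% MTT in PBS pH 7.4, 1 h), with formazan dissolved in DMSO and OD measured at 570 nm.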

FTC-133 [8] = assay: Cytotoxicity against human FTC-133 cells assessed as reduction in cell viability at 50 uM after 24 hrs by MTT assay; assay type: functional, cell-based; procedure, shortened: as §3

Compound	Activity (8305C [1])	Activity (FTC-133 [2])	Activity (8305C [3]) [%]	Activity (FTC-133 [4]) [%]	IC50 (8305C [5]) [µM]	IC50 (FTC-133 [6]) [µM]	Activity (8305C [7])	Activity (FTC-133 [8])
O=C1CN2/C(=N/c3ccc4ccc5cccc6ccc3c4c56)OCC2CN1C1CCCCC1 (configuration not stated)	Active	Active	68.3	89.24	68.5	48.3	Active	Active
O=C1CN2/C(=N/c3cccc4ccccc34)OCC2CN1C1CCCCC1 (configuration not stated)	Active	Active	78.56	90.56	61	44.8	Active	Active
O=C1CN2/C(=N/c3ccccc3)OCC2CN1C1CCCCC1 (configuration not stated)	Active	Active	75.88	88.68	70.7	50	Active	Active
O=C1CN2/C(=N/c3ccc4ccc5cccc6ccc3c4c56)OCC2CN1c1ccccc1 (configuration not stated)	Active	Active	18.24	29.3	80.3	74.2	Active	Active
